According to ChEMBL document CHEMBL1131159, “Bis-cationic heteroaromatics as macrofilaricides: synthesis of bis-amidine and bis-guanylhydrazone derivatives of substituted imidazo[1,2-a]pyridines” (1998):
Several values for one entry are separate records, joined by “and”; a condition that tells them apart may be missing. Equal entries are not always repeated.

Experiments:
Acanthocheilonema viteae = experiment: Macrofilarial reduction at 100 mg/kg dosage by subcutaneous administration for a period of 5 days against Acanthocheilonema viteae; format: functional
Summary of the method: (§1)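 Jirds doubly infected with A. viteae and B. pahangi were dosed subcutaneously once daily on five successive days. Each series included a flubendazole positive control at 2.0 mg/day for 5 days. Jirds were killed 56 days later and worms of each species counted. Worm percentage was compared with untreated negative controls, and ≥60% reduction was scored as active.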

Brugia pahangi = experiment: Macrofilarial reduction at 100 mg/kg dosage by subcutaneous administration for a period of 5 days against Brugia pahangi; format: functional; summary of the method: as §1
Meriones unguiculatus [1] = experiment: Compound was tested for macrofilarial reduction at 6.25 mg/kg dosage by subcutaneous administration for a period of 5 days against Acanthocheilonema viteae (Acanthocheilonema viteae); format: functional; summary of the method: as §1
Meriones unguiculatus [2] = experiment: Compound was tested for macrofilarial reduction at 6.25 mg/kg dosage by subcutaneous administration for a period of 5 days against Brugia pahangi (Brugia pahangi).; format: functional; summary of the method: as §1
Meriones unguiculatus [3] = experiment: Compound was tested for macrofilarial reduction at 100 mg/kg dosage by subcutaneous administration for a period of 5 days against Acanthocheilonema viteae (Acanthocheilonema viteae); Toxic; format: functional, organism-based; design: dose 100 mg/kg; summary of the method: as §1
Meriones unguiculatus [4] = experiment: Compound was tested for macrofilarial reduction at 100 mg/kg dosage by subcutaneous administration for a period of 5 days against Brugia pahangi (Brugia pahangi); Toxic; format: functional, organism-based; design: dose 100 mg/kg; summary of the method: as §1
[5] = Compound was tested for macrofilarial reduction at 12.5 mg/kg dosage by subcutaneous administration for a period of 5 days against Acanthocheilonema viteae (Acanthocheilonema viteae); format: functional, Meriones unguiculatus; summary of the method: as §1
Meriones unguiculatus [6] = experiment: Compound was tested for macrofilarial reduction at 12.5 mg/kg dosage by subcutaneous administration for a period of 5 days against Brugia pahangi (Brugia pahangi).; format: functional; summary of the method: as §1
Meriones unguiculatus [7] = experiment: Compound was tested for macrofilarial reduction at 100 mg/kg dosage by subcutaneous administration for a period of 5 days against Acanthocheilonema viteae (Acanthocheilonema viteae) * Toxicity noted at this dosage; format: functional; summary of the method: as §1
Meriones unguiculatus [8] = experiment: Compound was tested for macrofilarial reduction at 100 mg/kg dosage by subcutaneous administration for a period of 5 days against Brugia pahangi (Brugia pahangi). * Toxicity noted at this dosage; format: functional; summary of the method: as §1
Meriones unguiculatus [9] = experiment: Compound was tested for macrofilarial reduction at 3.12 mg/kg dosage by subcutaneous administration for a period of 5 days against Acanthocheilonema viteae (Acanthocheilonema viteae); format: functional; summary of the method: as §1
Meriones unguiculatus [10] = experiment: Compound was tested for macrofilarial reduction at 3.12 mg/kg dosage by subcutaneous administration for a period of 5 days against Brugia pahangi (Brugia pahangi).; format: functional; summary of the method: as §1
Meriones unguiculatus [11] = experiment: Compound was tested for macrofilarial reduction at 25 mg/kg dosage by subcutaneous administration for a period of 5 days against Acanthocheilonema viteae (Acanthocheilonema viteae); format: functional; summary of the method: as §1
Meriones unguiculatus [12] = experiment: Compound was tested for macrofilarial reduction at 50 mg/kg dosage by subcutaneous administration for a period of 5 days against Acanthocheilonema viteae (Acanthocheilonema viteae); format: functional; summary of the method: as §1
Meriones unguiculatus [13] = experiment: Compound was tested for macrofilarial reduction at 50 mg/kg dosage by subcutaneous administration for a period of 5 days against Brugia pahangi (Brugia pahangi).; format: functional; summary of the method: as §1
Meriones unguiculatus [14] = experiment: Compound was tested for macrofilarial reduction at 25 mg/kg dosage by subcutaneous administration for a period of 5 days against Brugia pahangi (Brugia pahangi).; format: functional; summary of the method: as §1
Meriones unguiculatus [15] = experiment: Compound was tested for macrofilarial reduction at 75 mg/kg dosage by subcutaneous administration for a period of 5 days against Acanthocheilonema viteae (Acanthocheilonema viteae); format: functional; summary of the method: as §1
Meriones unguiculatus [16] = experiment: Compound was tested for macrofilarial reduction at 75 mg/kg dosage by subcutaneous administration for a period of 5 days against Brugia pahangi (Brugia pahangi).; format: functional; summary of the method: as §1
Meriones unguiculatus [17] = experiment: Compound was tested for macrofilarial reduction at 1.56 mg/kg dosage by subcutaneous administration for a period of 5 days against Acanthocheilonema viteae (Acanthocheilonema viteae); format: functional; summary of the method: as §1
Meriones unguiculatus [18] = experiment: Compound was tested for macrofilarial reduction at 1.56 mg/kg dosage by subcutaneous administration for a period of 5 days against Brugia pahangi (Brugia pahangi).; format: functional; summary of the method: as §1

Row | SMILES | Reduction (Acanthocheilonema viteae) [%] | Reduction (Brugia pahangi) [%] | other results
1 | N=C(c1ccc2nc(-c3ccccc3)cn2c1)N1CCCC1 | – | – | Reduction (Acanthocheilonema viteae; 100 mg/kg): 60% and 27%; Reduction (Brugia pahangi; 100 mg/kg): 25% and 0%
2 | C(=NNc1ccccn1)c1ccc(-c2cn3cc(C=NNc4ccccn4)ccc3n2)cc1 | 0 | 0 | –
3 | C(=NNC1=NCCCN1)c1ccc(-c2cn3ccccc3n2)cc1 | 0 | 0 | –
4 | C(=NNC1=NCCN1)c1ccc(/C=C/c2cn3cc(C=NNC4=NCCN4)ccc3n2)cc1 | 24 | 4 | –
5 | C(=NNC1=NCCCN1)c1ccc2nc(C=NNC3=NCCCN3)cn2c1 | 0 | 5 | –
6 | N=C(NN=Cc1ccc(-c2cn3ccccc3n2)cc1)N1CCOCC1 | 0 | 12 | –
7 | N=C(/C=C/c1ccc(-c2cn3cc(/C=C/C(=N)N4CCCC4)ccc3n2)cc1)N1CCCC1 | – | – | Reduction (Meriones unguiculatus [1]): 72%; Reduction (Meriones unguiculatus [2]): 0%
8 | C(=NNC1=NCCS1)c1ccc(-c2cn3cc(C=NNC4=NCCS4)ccc3n2)cc1 | 0 | 38 | –
9 | N=C(c1ccc(-c2cn3ccccc3n2)cc1)N1CCCCC1 | 0 | 15 | –
10 | C(=C\c1cn2cc(C3=NCCN3)ccc2n1)/c1ccc(C2=NCCN2)cc1 | – | – | Reduction (Meriones unguiculatus [3]): Toxic; Reduction (Meriones unguiculatus [4]): Toxic
11 | C(=Cc1ccc(-c2cn3cc(C=CC4=NCCS4)ccc3n2)cc1)C1=NCCS1 | 0 | 0 | –
12 | N=C(/C=C/c1ccc(-c2cn3cc(/C=C/C(=N)N4CCOCC4)ccc3n2)cc1)N1CCOCC1 | – | – | Reduction [5]: 50%; Reduction (Meriones unguiculatus [6]): 0%
13 | CC(C)NC(=N)c1ccc(/C=C/c2cn3cc(C(=N)NC(C)C)ccc3n2)cc1 | – | – | Reduction (Meriones unguiculatus [3]): Toxic; Reduction (Meriones unguiculatus [4]): Toxic
14 | N=C(NN=Cc1ccc(-c2cn3cc(C=NNC(=N)N4CCCC4)ccc3n2)cc1)N1CCCC1 | 60 | 0 | Reduction (Meriones unguiculatus [7]): 73%; Reduction (Meriones unguiculatus [8]): 0%
15 | C(=Cc1ccc(-c2cn3ccccc3n2)cc1)C1=NCCN1 | 28 | 18 | –
16 | Cc1ccc(S(=O)(=O)NN=Cc2ccc(-c3cn4cc(C=NNS(=O)(=O)c5ccc(C)cc5)ccc4n3)cc2)cc1 | 0 | 16 | –
17 | C(/C=C/c1ccc(-c2cn3cc(/C=C/C=NNC4=NCCN4)ccc3n2)cc1)=NNC1=NCCN1 | 71 | 18 | –
18 | N=C(c1ccc(-c2cn3cc(C(=N)N4CCCC4)ccc3n2)cc1)N1CCCC1 | – | – | Reduction (Meriones unguiculatus [9]): 39%; Reduction (Meriones unguiculatus [10]): 0%
19 | C(=NNC1=NCCN1)c1ccc2nc(-c3ccccc3)cn2c1 | 20 | 0 | –
20 | CN1CCN(C(=N)/C=C/c2ccc(-c3cn4cc(/C=C/C(=N)N5CCN(C)CC5)ccc4n3)cc2)CC1 | – | – | Reduction [5]: 57%; Reduction (Meriones unguiculatus [6]): 0%
21 | c1ccn2cc(-c3ccc(C4=NCCN4)cc3)nc2c1 | 20 | 8 | –

Row | SMILES | Reduction (Acanthocheilonema viteae) [%] | Reduction (Brugia pahangi) [%] | other results
22 | N=C(NN=Cc1ccc(-c2cn3ccccc3n2)cc1)N1CCCC1 | 47 | 0 | –
23 | C(=NNC1=NCCN1)c1ccc2nc(C=NNC3=NCCN3)cn2c1 | 5 | 5 | –
24 | C(=NNC1=NCCN1)c1ccc(-c2cn3ccccc3n2)cc1 | 60 | 0 | –
25 | CC(C)NC(=N)NN=Cc1ccc(-c2cn3cc(C=NNC(=N)NC(C)C)ccc3n2)cc1 | 100 | 32 | –
26 | N=C(NN=C/C=C/c1ccc(-c2cn3cc(/C=C/C=NNC(=N)N4CCCC4)ccc3n2)cc1)N1CCCC1 | – | – | Reduction [5]: 50%; Reduction (Meriones unguiculatus [6]): 38%
27 | c1ccc(-c2cn3cc(C4=NCCN4)ccc3n2)cc1 | 0 | 42 | –
28 | C(=NNC1=NCCCN1)c1ccc(/C=C/c2cn3cc(C=NNC4=NCCCN4)ccc3n2)cc1 | 100 | 32 | –
29 | N=C(c1ccc(-c2cn3ccccc3n2)cc1)N1CCCC1 | 0 | 36 | –
30 | C(=NNC1=NCCC1)c1ccc(-c2cn3cc(C=NNC4=NCCC4)ccc3n2)cc1 | 24 | 5 | –
31 | C(=NNC1=NCCN1)c1ccc(-c2cn3cc(C=NNC4=NCCN4)ccc3n2)cc1 | – | – | Reduction (Acanthocheilonema viteae; 100 mg/kg): 100% and 78%; Reduction (Brugia pahangi; 100 mg/kg): 18% and 11%; Reduction [5]: 82%; Reduction (Meriones unguiculatus [6]): 0%; Reduction (Meriones unguiculatus [11]; 25 mg/kg): 82% and 73%; Reduction (Meriones unguiculatus [12]): 100%; Reduction (Meriones unguiculatus [13]): 0%
32 | C(/C=C/c1ccc(-c2cn3cc(/C=C/C=NNC4=NCCCN4)ccc3n2)cc1)=NNC1=NCCCN1 | – | – | Reduction (Acanthocheilonema viteae; 100 mg/kg): 100% and 64%; Reduction [5]: 50%; Reduction (Meriones unguiculatus [6]): 38%; Reduction (Meriones unguiculatus [11]): 73%; Reduction (Meriones unguiculatus [14]): 13%; Reduction (Meriones unguiculatus [12]): 100%; Reduction (Meriones unguiculatus [13]): 38%
33 | C(=NNC1=NCCCN1)c1ccc(-c2cn3cc(C=NNC4=NCCCN4)ccc3n2)cc1 | 100 | – | Reduction (Meriones unguiculatus [1]; 6.25 mg/kg): 100% and 75%; Reduction (Meriones unguiculatus [15]): 100%; Reduction (Meriones unguiculatus [16]): 0%; Reduction (Meriones unguiculatus [17]): 73%; Reduction (Meriones unguiculatus [18]): 16%; Reduction (Brugia pahangi; 100 mg/kg): 9% and 0%; Reduction ([5]; 12.5 mg/kg): 100% and 64%; Reduction (Meriones unguiculatus [14]): 0%; Reduction (Meriones unguiculatus [9]): 88%; Reduction (Meriones unguiculatus [10]): 11%; Reduction (Meriones unguiculatus [12]): 100%; Reduction (Meriones unguiculatus [13]): 0%
34 | c1ccn2cc(-c3ccc(C4=NCCCN4)cc3)nc2c1 | 0 | 0 | –
35 | N=C(c1ccc(/C=C/c2cn3cc(C(=N)N4CCCC4)ccc3n2)cc1)N1CCCC1 | – | – | Reduction (Meriones unguiculatus [3]): Toxic; Reduction (Meriones unguiculatus [4]): Toxic
36 | C(=NNC1=NCCCN1)c1ccc2nc(-c3ccccc3)cn2c1 | 30 | 0 | –
37 | N=C(c1ccc(-c2cn3ccccc3n2)cc1)N1CCOCC1 | 0 | 29 | –
38 | C(=Cc1ccc(-c2cn3ccccc3n2)cc1)C1=NCCS1 | 0 | 0 | –
39 | c1cc(-c2cn3cc(C4=NCCN4)ccc3n2)ccc1C1=NCCN1 | 0 | 35 | –
40 | N=C(NN=Cc1ccc2nc(C=NNC(=N)N3CCCC3)cn2c1)N1CCCC1 | 0 | 5 | –
41 | Nc1ccc(C(=O)NN=Cc2ccc(-c3cn4cc(C=NNC(=O)c5ccc(N)cc5)ccc4n3)cc2)cc1 | 0 | 8 | –
42 | N=C(c1ccc2nc(-c3ccccc3)cn2c1)N1CCOCC1 | 0 | 12 | –
